Experimental data reported in ChEMBL document CHEMBL3098002, “Cassaine diterpene alkaloids from Erythrophleum fordii and their anti-angiogenic effect” (Bioorg Med Chem Lett, 2014).
The source made the active and inactive calls. The calls are words filed in the database; no cut-off is given here.

What was measured:
[1] = system: HUVEC; assay: Cytotoxicity against HUVEC assessed as cell viability at 3 to 30 ug/ml after 48 hrs by MTT assay; format: cell-based; conditions: human
Summary of the method: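 HUVECs were grown on gelatin-coated plates to 80% confluency, then treated for 48 h alongside a 0.1% DMSO control. MTT was added to a final 0.05% for 3 h at 37 °C. Formazan was dissolved in DMSO and read at 570 nm against 630 nm reference. Viability was expressed as a percentage of untreated cells.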

[2] = system: HUVEC; assay: Antiangiogenic activity against HUVEC assessed as inhibition of capillary-like tube formation at 3 ug/ml after 15 hrs by Matrigel assay relative to control; format: functional; conditions: Homo sapiens
Summary of the method: (§1)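 HUVECs were grown in M199 with 20% FBS, 1% penicillin/streptomycin, 0.01% heparin and ECGS on 0.2% gelatin-coated plates at 37 °C in 5% CO2. For the assay, 1 × 10^4 cells were suspended in medium containing compound and added onto polymerized Matrigel at 37 °C. Cultures were photographed at ×100 and tubes counted. Values were normalized to solvent controls (100%), n = 3, mean ± SD.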

[3] = system: HUVEC; assay: Cytotoxicity against HUVEC at 3 to 30 ug/ml by LDH release assay; format: cell-based; conditions: human
[4] = system: HUVEC; assay: Antiangiogenic activity against HUVEC assessed as inhibition of capillary-like tube formation at 3 to 30 ug/ml after 15 hrs by Matrigel assay relative to control; format: functional, cell-based; conditions: Homo sapiens; summary of the method: as §1
[5] = system: HUVEC; assay: Antiangiogenic activity against HUVEC assessed as inhibition of capillary-like tube formation at 30 ug/ml after 15 hrs by Matrigel assay relative to control; format: functional; conditions: Homo sapiens; summary of the method: as §1

SMILES	Activity [1]	inhibition [2]	Activity [3]	inhibition [4]	inhibition at 3 µg/mL [2]	inhibition at 30 µg/mL [5]
COC(=O)[C@@]1(C)CCC[C@@]2(C)[C@H]1CC(=O)[C@H]1[C@@H](C)/C(=C/C(=O)N(C)CCO)CC[C@@H]12	Non-toxic	Active	–	–	–	–
COC(=O)[C@@]1(C)[C@@H](OC(C)=O)CC[C@@]2(C)[C@H]1[C@@H](O)C(=O)[C@H]1[C@@H](C)/C(=C/C(=O)N(C)CCO)CC[C@@H]12	Non-toxic	Active	–	–	–	–
COC(=O)[C@@]1(C)CCC[C@@]2(C)[C@H]1[C@@H](O)C(=O)[C@H]1[C@@H](C)/C(=C/C(=O)N(C)CCO)CC[C@@H]12	Non-toxic	Active	–	–	–	–
COC(=O)[C@]1(C)[C@@H]2CC[C@H]3[C@@H](C)/C(=C/C(=O)N(C)CCO)CC[C@@H]3[C@@]2(C)CC[C@@H]1O	Non-toxic	Active	–	–	–	–
COC(=O)[C@@]1(C)[C@@H](OC(C)=O)CC[C@@]2(C)[C@H]1CC(=O)[C@H]1[C@@H](C)/C(=C/C(=O)N(C)CCO)CC[C@@H]12	Non-toxic	–	Toxic	Active	42%	4.5%
COc1cc(/C=C/C(=O)CC(=O)/C=C/c2ccc(O)c(OC)c2)ccc1O [CURCUMIN]	–	–	–	–	45%	–
COC(=O)[C@]1(C)[C@@H]2CC(=O)[C@H]3[C@@H](C)/C(=C/C(=O)N(C)CCO)CC[C@@H]3[C@@]2(C)CC[C@@H]1O	Non-toxic	Active	–	–	–	–
